The list is not random: actives were taken first. Their share in the collection is about 1.4%.
UBC9 SUMO inh = blocks human SUMOylation mediated by UBC9 | P63279 | HTRF SUMOylation assay, SAE1/SAE2 + UBC9, in vitro | inhibition, % at 35 µM | hit rate 0.36% among 290,000 | AID 2006; in the data active = inhibition above about 50%, passing the limit was not always enough
Target sequence (P63279 whole entry, looked up): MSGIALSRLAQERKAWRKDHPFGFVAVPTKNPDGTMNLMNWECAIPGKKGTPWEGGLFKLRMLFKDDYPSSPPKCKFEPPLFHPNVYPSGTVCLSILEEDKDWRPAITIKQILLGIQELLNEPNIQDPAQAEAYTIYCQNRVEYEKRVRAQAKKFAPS
HCV NS3 hel inh = inhibitors of Hepatitis C virus NS3 helicase; hit rate 0.56% among 290,000; inhibition, % at 10.9 µM; AID 1800; NS3 helicase DNA unwinding, Cy5 molecular beacon fluorescence;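 active = inhibition above the mean of all tested compounds plus 3 SD, set per campaign, cut at about 35% in these data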;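 also: 0% = DMSO wells and 100% = thioflavine S control wells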
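Control set: DMSO versus 110 µM thioflavine S; Material: NS3 helicase fragment of HCV; Measured by: Cy5 fluorescence at 0 and 60 min, beacon hairpin quenching; Read-out basis: percent inhibition from t60/t0 fluorescence ratio; Times: reaction time 60 min, 25 °C; Repeats: single replicate; Compound dosing: single dose, 10.9 µM nominal final, DMSO 0.8% final.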
ZTA DNA inh = ZTA (EBV) inhibition in EBNA-1 counter-screen; ZTA-DNA binding, fluorescence polarization; inhibition, % at 11 µM; AID 2234; P03206; hit rate 0.15% among 320,000; in the data active = inhibition above about 33%
Target sequence (P03206 whole entry, looked up): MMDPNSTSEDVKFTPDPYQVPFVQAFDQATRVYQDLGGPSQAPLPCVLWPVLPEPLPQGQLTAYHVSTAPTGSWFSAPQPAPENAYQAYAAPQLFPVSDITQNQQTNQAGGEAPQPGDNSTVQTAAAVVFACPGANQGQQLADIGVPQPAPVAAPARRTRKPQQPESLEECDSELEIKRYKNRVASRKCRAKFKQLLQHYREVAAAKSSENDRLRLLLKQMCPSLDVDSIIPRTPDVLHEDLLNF
EBNA-1 inh = blocks EBNA-1 binding to DNA | hit rate 0.34% among 300,000 | EBNA-1 DNA binding, fluorescence polarization | inhibition, % at 14.8 µM; in the data active = inhibition above about 28%
core dimer inh = HCV core protein dimerization inhibition | TR-FRET GST/Flag-core106 dimerization, 1536-well | inhibition, % at 5 µM | hit rate 0.33% among 300,000;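 active = inhibition above the mean of all tested compounds plus 3 SD, set per screening campaign, cut at about 45% in these data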
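test system = GST/Flag-tagged HCV core106 proteins | probe or stimulus = Eu donor and XL665 acceptor anti-tag antibodies | times = compound-protein-antibody incubation 4 h at 22.5 °C | signal = TR-FRET, excitation 340 nm, emission 617 and 671 nm | measure = percent inhibition of core106 dimerization signal | controls = wells lacking GST-core106 and wells with excess unlabelled core106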
NS3 helicase cf = HCV NS3 helicase inhibition, confirmation assay; shares compounds with HCV NS3 hel inh; NS3 helicase DNA unwinding, Cy5 molecular beacon fluorescence; inhibition, % at 10.9 µM; hit rate 31% among 1,600; AID 1943;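 active = inhibition above the mean of all tested compounds plus 3 SD, cutoff set per campaign, cut at about 36% in these data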
FID counter trip = counter-screen for HCV NS3 helicase inhibitors: DNA intercalator displacement. shares compounds with HCV NS3 hel inh. DNA fluorescent intercalator displacement, fluorescence. inhibition, % at 7.9 µM. hit rate 4% among 1,600. AID 1945; in the data active = inhibition above about 37%;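 also: 0% = vehicle and 100% = reference compound; higher means more displacement of ethidium bromide from the DNA hairpin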
* = called active by the depositor; . = not tested or not shown.

SMILES	UBC9 SUMO inh	HCV NS3 hel inh	ZTA DNA inh	EBNA-1 inh	core dimer inh	NS3 helicase cf	FID counter trip
COC(=O)c1ccccc1S(=O)(=O)NCc1nc2nc(C)cc(C)n2n1	6	8	4	1	0	.	.
CSc1nc(-c2cccs2)c(C#N)c(=O)[nH]1	15	1	7	10	10	.	.
CC(=O)N1C=Cc2c(c(C)c3c([nH]c4ccccc43)c2C)C1	20	39*	.	.	.	23	35
O=C(COC(=O)c1ncc(Cl)c(Cl)c1Cl)NC1CCCCCC1	.	.	7	-16	3	.	.
FC(F)(F)c1ccc(C2Nc3cccc4cccc(c34)N2)cc1	6	23	.	.	.	.	.
CCc1cc2cc3c(cc2nc1SCC(=O)Nc1c[nH]c(=O)[nH]c1=O)OCO3	3	41*	-37	-14	-12	-3	2
O=C(O)/C=C/c1ccc2c(-c3ccccc3)onc2c1	8	54*	18	1	-23	-21	7
COc1ccc(Nc2cc(C(=O)NCCCN3CCN(C)CC3)c3ccccc3n2)c(OC)c1	-9	64*	-7	3	-15	10	66*
Cc1ccc(CSc2cc(C)[nH]c(=O)n2)cc1	14	24	-5	4	53*	.	.
CC(Oc1ccc(Cl)cc1)C(=O)N1CCN(C(=O)c2ccco2)CC1 (stereo not drawn)	.	.	-12	.	.	.	.
Cc1ccc(-c2nc3cc(N)ccc3o2)cc1	52*	0	-4	10	0	.	.
Cc1ccc(C(=O)N/N=C\c2ccc(-c3ccc(Cl)c(Cl)c3)o2)cn1	2	69*	-6	17	4	-7	-7
Cc1ccc(C(=O)C2CCN(C(=S)NCCCOC(C)C)CC2)cc1	-10	-1	-5	-8	10	.	.
Cc1ccc(C(=O)Nc2ccc(F)cc2)cc1NC1=NC2CS(=O)(=O)CC2S1 (stereo not drawn)	4	-12	-1	4	0	.	.
Cc1cccc(NC(=O)CSc2nnc(-c3ccco3)c(-c3ccco3)n2)c1C	36	52*	19	1	11	77*	23
COc1ccc(OC)c(CNc2ncc(-c3ccc(F)cc3)n2C)c1	2	8	.	.	.	.	.
O=C1OC(c2cccs2)=N/C1=C/c1ccc(-c2cccc(C(=O)O)c2)o1	9	30	.	.	.	.	.
N#Cc1ccsc1NC(=O)CSc1ncnc2ccccc12	18	18	-17	-7	80*	.	.
Cc1ccc(-c2nn3c(C)nnc3s2)cc1NC(=O)c1ccc(-c2cccc(Cl)c2)o1	31	60*	.	.	.	-8	-27
Cc1cc(C(=O)CSc2nc3ccccc3c(=O)n2C)c(C)n1Cc1ccc2c(c1)OCO2	-5	40*	14	10	27	2	-18
O=C(O)CCNc1cc(N2CCN(C(=O)c3ccco3)CC2)c2noc3c2c1C(=O)c1ccccc1-3	-19	57*	163*	127*	-150	76*	2
Cc1cccc(C)c1NC(=O)COC(=O)C1Cc2ccccc2CN1C(=O)c1ccccc1 (stereo not drawn)	-6	10	4	10	3	.	.
Cc1oc(-c2ccc(Cl)cc2)nc1CS(=O)CC(=O)NCc1ccccn1 (stereo not drawn)	6	0	3	-4	-5	.	.
Cc1cc(N2C(=O)C(O)=C(C(=O)c3cc4ccccc4o3)C2c2ccc(Cl)cc2)no1 (stereo not drawn)	-1	32	16	-2	-4	.	.
O=C(Nc1ccc(Nc2ccccc2)cc1)c1ccc(Br)cc1	8	14	4	-6	-1	.	.
CCOC(=O)/C(=N\Nc1ncnc2ccccc12)c1ccc(C)cc1	-16	-28	12	-10	-5	.	.
Cc1cc(C)c(-c2c(O)c3cccc4c3n(c2=O)CCC4)c(C)c1	3	40*	-13	-6	-4	-16	-3
O=C(Cn1nc(-c2ccco2)ccc1=O)Nc1ccc(Br)cc1	8	40*	2	-20	9	-16	-4
N=C1CCC(=N)c2c1c(O)c1ccccc1c2O	63*	43*	37*	25	-23	50*	1

From PubChem
